According to ChEMBL document CHEMBL5303300, “EUbOPEN Chemogenomics Library - Multiplex” (2023):
Values joined by “and” are separate entries in the source; they are usually repeats but may differ in a detail not shown here. Identical values can stand only once.

How the values were obtained:
HEK-293T = experiment: Multiplex assay against HEK293T; format: toxicity, cell-based; conditions: human, number of replicates 2
Method in brief: (§1)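 Cells stained live at seeding with Hoechst33342, BioTracker Green Microtubule Cytoskeleton Dye, MitoTracker Red and Annexin V Alexa Fluor 680 were imaged on a CQ1 microscope at 37°C and 5% CO2 after compound addition. Their classification by CellPathfinder machine-learning gating ran from Hoechst high-intensity objects versus normal cells, to healthy, pyknosed or fragmented nuclei among normal cells, to mitotic or apoptotic among pyknosed cells. Tubulin, mitochondrial-mass and membrane-permeability phenotypes are per cents of healthy-nucleus cells.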

U2OS = experiment: Multiplex assay against U2OS; format: toxicity, cell-based; conditions: human, number of replicates 2; method in brief: as §1
[1] = 24 h, 1 µM, compound concentration 1 uM
[2] = 24 h, 10 µM, compound concentration 10 uM
[3] = 48 h, 1 µM, compound concentration 1 uM
[4] = 48 h, 10 µM, compound concentration 10 uM
[5] = 12 h, 1 µM, compound concentration 1 uM
[6] = 12 h, 10 µM, compound concentration 10 uM

## CCc1ncnc(N2CCN(C(C)=O)CC2)c1C#Cc1ccc(N)nc1.Cl.Cl
HEK-293T; [1]
  Population Normal (%): 84% and 76%
  Population Pyknosed Nuclei (%): 12% and 14%
  Population Tubulin-Different-Phenotype (%): 68% and 67%
  Total Cell Count: 305 and 394
HEK-293T; [2]
  Population Apoptotic (%): 72% and 60%
  Population Fragmented Nuclei (%): 3% and 6%
  Population Healthy Nuclei (%): 78% and 74%
  Population Hoechst High Intensity Objects (%): 14%
  Population Membrane Permeable-Phenotype (%): 2% and 1%
  Population Mitochondria Different-Phenotype (%): 57% and 64%
  Population Mitotic Cells (%): 27% and 39%
  Population Normal (%): 85%
  Population Pyknosed Nuclei (%): 18%
  Population Tubulin-Different-Phenotype (%): 79% and 82%
  Total Cell Count: 233 and 255
HEK-293T; [3]
  Population Apoptotic (%): 71% and 74%
  Population Fragmented Nuclei (%): 14% and 9%
  Population Healthy Nuclei (%): 63% and 76%
  Population Hoechst High Intensity Objects (%): 20% and 31%
  Population Membrane Permeable-Phenotype (%): 1% and 3%
  Population Mitochondria Different-Phenotype (%): 37% and 25%
  Population Mitotic Cells (%): 28% and 25%
  Population Normal (%): 79% and 68%
  Population Pyknosed Nuclei (%): 21% and 14%
  Population Tubulin-Different-Phenotype (%): 72% and 67%
  Total Cell Count: 307 and 445
HEK-293T; [4]
  Population Apoptotic (%): 65% and 57%
  Population Fragmented Nuclei (%): 7%
  Population Healthy Nuclei (%): 72% and 73%
  Population Hoechst High Intensity Objects (%): 23% and 14%
  Population Membrane Permeable-Phenotype (%): 0%
  Population Mitochondria Different-Phenotype (%): 46% and 63%
  Population Mitotic Cells (%): 34% and 42%
  Population Normal (%): 76% and 85%
  Population Pyknosed Nuclei (%): 20% and 19%
  Population Tubulin-Different-Phenotype (%): 80% and 73%
  Total Cell Count: 260 and 244
U2OS; [5]
  Population Apoptotic (%): 100% and 70%
  Population Fragmented Nuclei (%): 19% and 10%
  Population Healthy Nuclei (%): 69% and 80%
  Population Hoechst High Intensity Objects (%): 0%
  Population Membrane Permeable-Phenotype (%): 0%
  Population Mitochondria Different-Phenotype (%): 0%
  Population Normal (%): 100%
  Population Pyknosed Nuclei (%): 11% and 9%
  Population Tubulin-Different-Phenotype (%): 55% and 90%
U2OS; [6]
  Population Apoptotic (%): 50% and 55%
  Population Fragmented Nuclei (%): 18% and 10%
  Population Healthy Nuclei (%): 72%
  Population Hoechst High Intensity Objects (%): 0%
  Population Membrane Permeable-Phenotype (%): 4% and 3%
  Population Mitochondria Different-Phenotype (%): 2% and 4%
  Population Mitotic Cells (%): 50% and 44%
  Population Normal (%): 100% and 99%
  Population Pyknosed Nuclei (%): 9% and 17%
  Population Tubulin-Different-Phenotype (%): 87% and 58%
U2OS; [1]
  Population Apoptotic (%): 55% and 56%
  Population Fragmented Nuclei (%): 9% and 7%
  Population Healthy Nuclei (%): 75% and 82%
  Population Hoechst High Intensity Objects (%): 0%
  Population Membrane Permeable-Phenotype (%): 2% and 0%
  Population Mitochondria Different-Phenotype (%): 2% and 0%
  Population Mitotic Cells (%): 44% and 43%
  Population Normal (%): 100% and 99%
  Population Pyknosed Nuclei (%): 14% and 10%
  Population Tubulin-Different-Phenotype (%): 72% and 90%
U2OS; [2]
  Population Apoptotic (%): 40% and 73%
  Population Fragmented Nuclei (%): 16% and 12%
  Population Healthy Nuclei (%): 67% and 71%
  Population Hoechst High Intensity Objects (%): 0%
  Population Membrane Permeable-Phenotype (%): 4% and 2%
  Population Mitochondria Different-Phenotype (%): 2% and 5%
  Population Mitotic Cells (%): 60% and 26%
  Population Normal (%): 100% and 99%
  Population Pyknosed Nuclei (%): 16%
  Population Tubulin-Different-Phenotype (%): 88% and 60%
U2OS; [3]
  Population Apoptotic (%): 77% and 69%
  Population Healthy Nuclei (%): 72% and 82%
  Population Hoechst High Intensity Objects (%): 0%
  Population Membrane Permeable-Phenotype (%): 0% and 2%
  Population Mitochondria Different-Phenotype (%): 0%
  Population Mitotic Cells (%): 22% and 30%
  Population Normal (%): 100%
  Population Pyknosed Nuclei (%): 12% and 13%
  Population Tubulin-Different-Phenotype (%): 75% and 93%
U2OS; [4]
  Population Apoptotic (%): 70% and 84%
  Population Fragmented Nuclei (%): 16% and 6%
  Population Healthy Nuclei (%): 32% and 66%
  Population Hoechst High Intensity Objects (%): 0%
  Population Membrane Permeable-Phenotype (%): 5% and 4%
  Population Mitochondria Different-Phenotype (%): 5% and 8%
  Population Mitotic Cells (%): 30% and 15%
  Population Normal (%): 100%
  Population Pyknosed Nuclei (%): 50% and 27%
  Population Tubulin-Different-Phenotype (%): 89% and 72%
